Data taken from ChEMBL document CHEMBL3124843, “Synthesis, cytostatic, antimicrobial, and anti-HCV activity of 6-substituted 7-(het)aryl-7-deazapurine ribonucleosides” (J Med Chem, 2014).
Activity calls are given as the source filed them. How the calls were made is not given here.

Experiments:
Hepatitis C virus [1] = test: Antiviral activity against Hepatitis C virus subtype 1b infected in human HuH7 cells; assay type: functional, organism-based, Hepacivirus hominis; conditions: genotype 1b, Huh-7
Pseudomonas aeruginosa [2] = test: Antibacterial activity against multi-resistant Pseudomonas aeruginosa A/16575 after 24 hrs; assay type: functional, organism-based
[3] = system: Staphylococcus haemolyticus; test: Antibacterial activity against methicillin-resistant Staphylococcus haemolyticus A/16568 after 24 hrs; assay type: functional, organism-based
A549 = test: Cytostatic activity against human A549 cells after 72 hrs by MTT assay; assay type: functional, cell-based; conditions: A549, 72 h
Outline: (§1)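 IC50 is the concentration that cuts cell growth by 50%, read by quantitative metabolic MTT staining after a 3-day treatment. The resistant sublines were made by raising the concentration of the cytotoxic drug step by step. CEM-DNR-bulk (daunorubicin-selected) stably overexpresses mrp-1. K562-TAX (paclitaxel-selected) expresses only mdr-1. HCT116p53−/− carries null p53 alleles. BJ and MRC-5 are nonmalignant fibroblasts.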

K562 [4] = test: Cytostatic activity against human K562 cells after 72 hrs by MTT assay; assay type: functional, cell-based; conditions: K562, 72 h; outline: as §1
CCRF-CEM [5] = test: Cytostatic activity against human CCRF-CEM cells after 72 hrs by MTT assay; assay type: functional, cell-based; outline: as §1
Candida albicans = test: Antifungal activity against Candida albicans after 48 hrs; assay type: functional, organism-based
CCRF-CEM [6] = test: Cell cycle arrest in human CCRF-CEM cells assessed as accumulation at sub-G1 phase at IC50 after 24 hrs by propidium iodide staining-based flow cytometric analysis (reference value: 9.6%); assay type: functional
CCRF-CEM [7] = test: Cell cycle arrest in human CCRF-CEM cells assessed as accumulation at S phase at IC50 after 24 hrs by propidium iodide staining-based flow cytometric analysis (reference value: 44.8%); assay type: functional
Escherichia coli [8] = test: Antibacterial activity against Escherichia coli CCM 3954 after 24 hrs; assay type: functional, organism-based
Candida parapsilosis = test: Antifungal activity against Candida parapsilosis after 48 hrs; assay type: functional, organism-based
Staphylococcus aureus [9] = test: Antibacterial activity against methicillin-resistant Staphylococcus aureus MRSA 4591 after 24 hrs; assay type: functional, organism-based
[10] = Cytotoxicity against human HuH7 cells infected with Hepatitis C virus subtype 2a; assay type: cell-based, Huh-7
[11] = Antiproliferative activity against human HeLaS3 cells after 72 hrs by XTT assay; assay type: functional, cell-based; conditions: HeLa S3, 72 h
Outline: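 Antiproliferative test on HL-60 promyelocytic leukemia and HeLa S3 cervical carcinoma cells growing in liquid suspension.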

[12] = Cytotoxicity against human HuH7 cells infected with Hepatitis C virus subtype 1b; assay type: cell-based, Huh-7
Enterococcus faecalis = test: Antibacterial activity against Enterococcus faecalis CCM 4224 after 24 hrs; assay type: functional, organism-based
Escherichia coli [13] = test: Antibacterial activity against multi-resistant Escherichia coli C/16702 after 24 hrs; assay type: functional, organism-based
CCRF-CEM [14] = test: Cell cycle arrest in human CCRF-CEM cells assessed as accumulation at G2/M phase at IC50 after 24 hrs by propidium iodide staining-based flow cytometric analysis (reference value: 14.2%); assay type: functional
CCRF-CEM [15] = test: Inhibition of DNA synthesis in human CCRF-CEM cells assessed as BrdU-positive cells at IC50 after 24 hrs by propidium iodide staining-based flow cytometric analysis (reference value: 50.1%); assay type: functional; parameters: scale not given: the % may be the effect or the level left
Hepatitis C virus [16] = test: Antiviral activity against Hepatitis C virus subtype 2a infected in human HuH7 cells; assay type: functional, organism-based, Hepacivirus hominis; conditions: genotype 2a, Huh-7
CCRF-CEM [17] = test: Inhibition of RNA synthesis in human CCRF-CEM cells assessed as BrU-positive cells at IC50 after 24 hrs by propidium iodide staining-based flow cytometric analysis (reference value: 43.3%); assay type: functional; parameters: scale not given: the % may be the effect or the level left
K562 [18] = test: Cytostatic activity against paclitaxel-resistant human K562 cells after 72 hrs by MTT assay; assay type: functional, cell-based; conditions: K562, 72 h; outline: as §1
Staphylococcus aureus [19] = test: Antibacterial activity against Staphylococcus aureus CCM 3953 after 24 hrs; assay type: functional, organism-based
[20] = Cytostatic activity against human CEM-DNR-bulk cells after 72 hrs by MTT assay; assay type: functional, cell-based; outline: as §1
HCT-116 = test: Cytostatic activity against human HCT116 cells after 72 hrs by MTT assay; assay type: functional, cell-based; conditions: HCT-116, 72 h; outline: as §1
CCRF-CEM [21] = test: Cell cycle arrest in human CCRF-CEM cells assessed as accumulation at G1 phase at IC50 after 24 hrs by propidium iodide staining-based flow cytometric analysis (reference value: 41%); assay type: functional
MRC5 = test: Cytostatic activity against human MRC5 cells after 72 hrs by MTT assay; assay type: ADME, cell-based; conditions: MRC5, 72 h; outline: as §1
Pseudomonas aeruginosa [22] = test: Antibacterial activity against Pseudomonas aeruginosa CCM 3955 after 24 hrs; assay type: functional, organism-based
Pichia kudriavzevii = test: Antifungal activity against Candida crusei after 48 hrs; assay type: functional, organism-based
Candida tropicalis = test: Antifungal activity against Candida tropicalis after 48 hrs; assay type: functional, organism-based
CCRF-CEM [23] = test: Mitotic arrest in human CCRF-CEM cells assessed as pH3Ser10-positive cells at IC50 after 24 hrs by propidium iodide staining-based flow cytometric analysis (reference value: 1.4%); assay type: functional
BJ = test: Cytostatic activity against human BJ cells after 72 hrs by MTT assay; assay type: ADME, cell-based; outline: as §1

## Nc1ncnc2c1c(-c1cccs1)cn2[C@@H]1O[C@H](CO)[C@@H](O)[C@H]1O
Hepatitis C virus [1]
  EC50: > 44 µM
Pseudomonas aeruginosa [2]
  Activity: inactive
[3]
  Activity: inactive
A549
  IC50: 40 nM
K562 [4]
  IC50: 30 nM
CCRF-CEM [5]
  IC50: 20 nM
Candida albicans
  Activity: inactive
CCRF-CEM [6]
  Activity: 18.6%
CCRF-CEM [7]
  Activity: 39.2%
Escherichia coli [8]
  Activity: inactive
Candida parapsilosis
  Activity: inactive
Staphylococcus aureus [9]
  Activity: inactive
[10]
  CC50: > 44 µM
[11]
  IC50: 20 nM
[12]
  CC50: > 44 µM
Enterococcus faecalis
  Activity: inactive
Escherichia coli [13]
  Activity: inactive
CCRF-CEM [14]
  Activity: 10.1%
CCRF-CEM [15]
  Activity: 52.4%
Hepatitis C virus [16]
  EC50: > 44 µM
CCRF-CEM [17]
  Activity: 15.2%
K562 [18]
  IC50: 20 nM
Staphylococcus aureus [19]
  Activity: inactive
[20]
  IC50: 170 nM
HCT-116
  IC50: 10 nM
CCRF-CEM [21]
  Activity: 50.6%
MRC5
  IC50: 39.4 µM
Pseudomonas aeruginosa [22]
  Activity: inactive
Pichia kudriavzevii
  Activity: inactive
Candida tropicalis
  Activity: inactive
CCRF-CEM [23]
  Activity: 1.4%
BJ
  IC50: 65.6 µM
